From paper PMC4410353 (Journal of nuclear medicine : official publication, Society …, 2009) come the findings set out here.

The assay is described as follows: 3-T MRI of gadofluorine M uptake in atherosclerotic-like lesions. It is filed as in vivo, rabbit. The following applies: T1-weighted MRI 1 h after i.v. 0.5 μmol/kg. In outline: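 Rabbits had right femoral artery injury by air desiccation, then balloon angioplasty. The contralateral uninjured femoral artery served as control. Rabbits were imaged at 4–6 wk post-desiccation (n = 9), 3 wk post-angioplasty (n = 6) and 4 wk later (n = 4). 3-T T1-weighted turbo-spin-echo imaging (TR/TE 600/12 ms) was run 1 h after i.v. non-receptor-specific plaque-targeting contrast agent.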

Molecules are shown by their SMILES.

`CC(C(=O)NCC(=O)NCCCC[C@H](NC(=O)CO[C@H]1O[C@H](CO)[C@@H](O)[C@H](O)[C@@H]1O)C(=O)N1CCN(S(=O)(=O)C(F)(F)C(F)(F)C(F)(F)C(F)(F)C(F)(F)C(F)(F)C(F)(F)C(F)(F)F)CC1)N1CCN(CC(=O)O)CCN(CC(=O)O)CCN(CC(=O)O)CC1` (some centres unmarked) [gadofluorine M]: the “MRI uptake in control arteries” value is reported as “no gadofluorine M uptake”. Moreover, the “MRI signal / uptake in injured vessels” value (all rabbits at all TPs) was “increased signal”.
